An excerpt weighted towards active compounds, which were near 1% of everything screened.
Hsp70 activator: switches on Hsp70 transcription; HeLa Hsp70 promoter luciferase reporter, luminescence; scaled: vehicle 0, proteasome-inhibitor control 100%; activation, % at 10 µM; 200,000 compounds, 0.04% hits;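 active means activation above the mean across all tested compounds plus 3 SD, cutoff set per campaign, cut at about 5.5% in these data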;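 further: 100% = MG132 at 30 µM as the positive control and 0% = DMSO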
bCat nuc transl: modulators of beta-catenin nuclear translocation. 190,000 compounds, 0.3% hits. nuclear translocation activity, % at 5 µM. AID 1665. HeLa beta-catenin nuclear translocation, immunofluorescence imaging;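 active means nuclear translocation activity above 50% at 5 µM, with a well cell count of 50 or more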;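 further: per-cell ratio of nuclear to cytoplasmic median beta-catenin stain intensity; plate controls were DMSO negative control for no effect and GSK-3 inhibitor IX positive control for full effect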
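System: Human HeLa cells, endogenous beta-catenin | Compound dosing: 5 µM primary, 0.02–20 µM confirmation | Timing: 24 h compound exposure at 37°C, 5% CO2 | Measured by: Fluorescence imaging of beta-catenin antibody stain plus DAPI | Read-out basis: % activation of per-cell nuclear versus cytoplasmic median beta-catenin signal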
NOD2 RIPK2 PPI: NOD2-RIPK2 protein interaction inhibition. O43353. CHO BLA complementation NOD2-RIPK2, CCF4 ratio. inhibition, % at 4.98 µM. 360,000 compounds, 0.38% hits; in the data active means inhibition above about 21%;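 further: 0% = vehicle only and 100% = reference blocker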
TLR4 MyD88 comp: blocks binding of human TLR4 to MyD88. 200,000 compounds, 0.18% hits. O00206+Q99836. HeLa CL3-4 TLR4/MyD88 BLA complementation, FRET ratio. inhibition, % at 8.4 µM; in the data active means inhibition above about 25%;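 further: 0% = vehicle and 100% = reference inhibitor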
TLR9-MyD88 block: TLR9-MyD88 interaction inhibition; Q9NR96+Q99836; CHO BLA complementation TLR9-MyD88, CCF4 FRET ratio; 340,000 compounds, 0.21% hits; inhibition, % at 4.98 µM;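 active means inhibition above the mean over all tested compounds plus 3 SD, cut at about 21% in these data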;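 further: 0% = DMSO only wells and 100% = clavulanate BLA inhibitor control wells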
MT stabilize HCS: microtubule stabilization, imaging screen. AID 2205. 200,000 compounds, 0.83% hits. % tubulin-high responders, % at 10 µM. HeLa tubulin immunostaining HCS, 24 h; share of cells brighter than vehicle mean+2SD;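 active means plate Z-score above 3 for both tubulin-high and condensed-nucleus cell shares, with cell loss under 80%, at 10 µM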;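 further: anti alpha tubulin signal scored within the nucleus-defined area of each cell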
TLR4 MyD88 cnf: TLR4-MyD88 interaction inhibition confirmed | inhibition, % at 8.4 µM | AID 941 | HeLa CL3-4 BLA complementation, CCF4 FRET ratio | 350 compounds, 50% hits | shares compounds with TLR4 MyD88 comp;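 active means mean inhibition across three repeat runs above about 25% carried over from the earlier screen, limit read from the data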;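 further: plate controls were DMSO only for no effect and clavulanic acid blocking BLA at full dose for full effect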
BLA inh HeLa: inhibits beta-lactamase activity, counter-screen to TLR4-MyD88 binding inhibitors; HeLa BLA reporter, CCF4 FRET ratio; 350 compounds, 63% hits; AID 1237; inhibition, % at 8.4 µM; shares compounds with TLR4 MyD88 comp;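 active means mean inhibition over three repeats above about 26% taken from the earlier screen, limit read from the data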;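 further: HeLa cells stably expressing beta-lactamase reporter as counterscreen for TLR4-MyD88 inhibitors; 0% = DMSO and 100% = clavulanic acid full inhibition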
Hsp70 act DR: activates Hsp70 transcription in dose response; shares compounds with Hsp70 activator; HeLa hsp70.1pr-luc reporter, luciferase luminescence; calls only at 99 µM; 70 compounds, 10% hits; AID 1252;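 active means over 50% activation at some tested dose; inactive means under 50% activation at every tested dose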
TLR9-MyD88 conf: confirmation of human TLR9-MyD88 binding inhibitors. AID 540250. 680 compounds, 51% hits. CHO TLR9/MyD88 BLA complementation, CCF4 FRET ratio. shares compounds with TLR9-MyD88 block. inhibition, % at 4.98 µM;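 active means mean inhibition across three repeats above about 21% taken from the earlier screen, limit read from the data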;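 further: blue over green emission ratio reports constitutive TLR9 MyD88 association via BLA complementation; 0% = DMSO vehicle wells and 100% = clavulanate BLA inhibitor wells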
Target sequence (Q9NR96 whole entry, looked up): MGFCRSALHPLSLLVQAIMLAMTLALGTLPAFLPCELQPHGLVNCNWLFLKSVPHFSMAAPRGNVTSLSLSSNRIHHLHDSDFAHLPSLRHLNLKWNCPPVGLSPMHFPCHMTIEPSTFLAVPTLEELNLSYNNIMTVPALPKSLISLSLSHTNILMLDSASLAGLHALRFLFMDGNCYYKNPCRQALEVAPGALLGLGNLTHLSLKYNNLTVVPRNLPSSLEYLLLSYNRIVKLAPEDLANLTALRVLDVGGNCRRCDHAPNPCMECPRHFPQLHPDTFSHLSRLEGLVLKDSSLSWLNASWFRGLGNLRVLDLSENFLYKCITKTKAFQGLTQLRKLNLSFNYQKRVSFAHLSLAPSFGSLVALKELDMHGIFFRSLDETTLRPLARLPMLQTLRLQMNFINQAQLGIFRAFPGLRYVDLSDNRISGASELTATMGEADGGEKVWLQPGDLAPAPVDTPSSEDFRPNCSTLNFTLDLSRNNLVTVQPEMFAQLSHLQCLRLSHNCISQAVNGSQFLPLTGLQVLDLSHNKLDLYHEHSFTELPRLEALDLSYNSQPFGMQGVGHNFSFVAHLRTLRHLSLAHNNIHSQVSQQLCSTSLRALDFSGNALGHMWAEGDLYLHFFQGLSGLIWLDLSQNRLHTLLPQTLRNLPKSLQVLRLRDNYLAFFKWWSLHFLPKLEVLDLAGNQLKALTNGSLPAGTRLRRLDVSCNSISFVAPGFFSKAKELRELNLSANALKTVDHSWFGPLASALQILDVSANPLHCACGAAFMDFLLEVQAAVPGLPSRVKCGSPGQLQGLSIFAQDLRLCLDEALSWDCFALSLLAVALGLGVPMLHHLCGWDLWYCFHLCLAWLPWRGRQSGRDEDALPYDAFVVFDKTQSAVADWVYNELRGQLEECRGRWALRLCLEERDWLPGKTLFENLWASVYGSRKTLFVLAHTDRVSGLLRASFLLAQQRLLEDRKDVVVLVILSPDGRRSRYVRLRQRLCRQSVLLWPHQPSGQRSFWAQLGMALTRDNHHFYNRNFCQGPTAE
BLA counter: beta-lactamase reporter inhibition, counter-screen artifact | shares compounds with TLR9-MyD88 block | CHO-BLA cells, CCF4 FRET ratio, BLA reporter | 680 compounds, 7% hits | inhibition, % at 4.98 µM;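 active means mean inhibition above a 50% cutoff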;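 further: counterscreen of TLR9-MyD88 hits on CMV-driven BLA in CHO-K1 cells; 0% = DMSO alone and 100% = clavulanate blocking BLA; higher means less blue over green ratio so more BLA blockade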
TLR9 CHO tox: counter-screen for TLR9-MyD88 inhibitors: cytotoxicity in CHO cells; shares compounds with TLR9-MyD88 block; luminescence; inhibition, % at 4.98 µM; 680 compounds, 39% hits; AID 588336; in the data active means inhibition above about 11%
Active calls of the source: *; i = inactive; . = not tested or not shown.

SMILES | Hsp70 activator | bCat nuc transl | NOD2 RIPK2 PPI | TLR4 MyD88 comp | TLR9-MyD88 block | MT stabilize HCS | TLR4 MyD88 cnf | BLA inh HeLa | TLR9-MyD88 conf | BLA counter | TLR9 CHO tox | others
CC[C@H](C)/C=C(C)/C=C/C1=CC2=CC(=O)[C@]3(C)OC(=O)[C@@H](C(C)=O)[C@@H]3C2=CO1 | 0 | 0 | 19 | 33* | 32* | 1 | 19 | 48* | 27* | 30 | 1
OCCCc1nc2n(n1)C(c1ccccc1)C=C(c1ccccc1)N2 (stereo unspecified) | 0 | -6 | 64* | 35* | 40* | 2 | 28* | 50* | 32* | 32 | 3
CCN(CC)S(=O)(=O)c1ccc2[nH]cc(C(=O)NCCN3CCCCCC3)c(=O)c2c1 | 0 | -1 | -11 | -8 | 4 | 4 | . | . | . | . | .
CCCN1CCN(C(=O)c2ccc(S(=O)(=O)N(C)c3ccccc3OC)cc2)CC1 | . | . | -4 | . | 5 | . | . | . | . | . | .
O=c1c(Br)c(Br)cnn1-c1ccccc1 | 7.4* | -1 | 19 | 35* | 9 | 7 | 20 | -6 | . | . | . | Hsp70 act DR=i
CC[C@]12c3[nH]c4cc(-c5ccco5)ccc4c3CCN1C(=O)[C@@H](CC(=O)NCCc1ccccn1)C[C@@H]2C(=O)N1CCN(C(=O)C2CC2)CC1 | . | . | -8 | . | 7 | . | . | . | -3 | -3 | 1
CSc1ncnc2c1ncn2CCCN1CCN(C(=O)C2CC2)CC1 | . | . | -10 | . | 10 | . | . | . | . | . | .
CCN(CC)S(=O)(=O)c1ccc(Cl)c(NC(=O)COC(=O)c2ccc(O)cc2)c1 | 0 | 0 | 1 | -2 | 1 | 3 | . | . | . | . | .
CN1/C(=C/C(=O)c2nc(S(C)(=O)=O)ncc2Cl)C(C)(C)c2ccccc21 | 0 | 1 | 70* | 36* | 44* | 2 | 29* | 18 | 46* | 25 | 99*
Cc1ccc(-n2nnnc2-c2cccc(C)c2)cc1 | 0 | 0 | -9 | -7 | 1 | 0 | . | . | . | . | .
Cc1ccc(S(=O)(=O)N[C@H](C(=O)Oc2ccc3c(C(F)(F)F)cc(=O)oc3c2)c2ccccc2)cc1 | 1 | -3 | 58* | 32* | 55* | 1 | 43* | 56* | 33* | 40 | -1
CC1C/C(=C/c2cccn2C)C(=O)/C(=C/c2cccn2C)C1 (stereo unspecified) | 0 | . | -4 | 55* | 37* | 1 | 32* | 61* | 41* | 40 | 1
COc1ccccc1NC(=O)c1sc2nc(-c3ccco3)ccc2c1N | 0 | 5 | 34* | 26* | 42* | 4 | 21 | 51* | 34* | 34 | 3
Nc1c(C(=O)OCC2CCCO2)c2nc3ccccc3nc2n1C1CCCC1 (stereo unspecified) | 0 | -6 | 4 | 4 | 2 | 6 | . | . | . | . | .
CCc1nc(Nc2ccccc2F)c2oc3ccccc3c2n1 | . | . | 1 | . | -5 | . | . | . | . | . | .
Cc1cccc(C)c1NC(=O)C(c1ccc(C#N)cc1)n1c(=O)c(-c2ccco2)nc2ccccc21 (stereo unspecified) | . | . | -12 | . | . | . | . | . | . | . | .
Cc1ccccc1Nc1nnc(SCC(=O)c2c(N)n(C3CC3)c(=O)[nH]c2=O)s1 | . | . | -2 | . | 0 | . | . | . | . | . | .
O=C(/C=C/c1c[nH]c2ccccc12)c1cccc2ccccc12 | 0 | 0 | 20 | 33* | 36* | 15 | 22 | 47* | 23* | 23 | 8
O=C(OCCN1C(=O)c2cccc3c(N4CCOCC4)ccc(c23)C1=O)c1ccc(Cl)cc1Cl | 0 | 80* | 7 | 40* | 38* | 16* | 58* | 86* | 68* | 69* | 29*

Assay outcomes deposited in PubChem by several laboratories.
